High-throughput results deposited in PubChem by several laboratories.
An excerpt weighted towards active compounds, which were near 1.9% of everything screened.
SR-BI DiI inh: blocks mouse SR-BI lipid uptake from DiI-HDL; Q61009; ldlA[mSR-BI] CHO cells, DiI-HDL uptake fluorescence, 3 h; inhibition, % at 12.5 µM; 320,000 tested, 0.96% active;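 active = mean replicate inhibition of at least 70% and a set share of replicates each scoring 70 or more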;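 note: 0% = median of neutral control wells and 100% = median of positive control wells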
Neddyl block: blocks human cullin neddylation | 360,000 tested, 0.58% active | P61081+Q13564 | inhibition, % at 25 µM | TR-FRET cullin neddylation, biochemical | AID 651699; in the data active = inhibition above about 36%
Target sequence (P61081 whole entry, looked up): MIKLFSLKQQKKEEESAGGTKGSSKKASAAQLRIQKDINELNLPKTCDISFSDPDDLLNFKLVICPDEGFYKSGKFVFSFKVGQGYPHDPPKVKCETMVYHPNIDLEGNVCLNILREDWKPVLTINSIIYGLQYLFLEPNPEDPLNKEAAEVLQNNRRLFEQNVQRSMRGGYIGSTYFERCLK
Target sequence (Q13564 whole entry, looked up): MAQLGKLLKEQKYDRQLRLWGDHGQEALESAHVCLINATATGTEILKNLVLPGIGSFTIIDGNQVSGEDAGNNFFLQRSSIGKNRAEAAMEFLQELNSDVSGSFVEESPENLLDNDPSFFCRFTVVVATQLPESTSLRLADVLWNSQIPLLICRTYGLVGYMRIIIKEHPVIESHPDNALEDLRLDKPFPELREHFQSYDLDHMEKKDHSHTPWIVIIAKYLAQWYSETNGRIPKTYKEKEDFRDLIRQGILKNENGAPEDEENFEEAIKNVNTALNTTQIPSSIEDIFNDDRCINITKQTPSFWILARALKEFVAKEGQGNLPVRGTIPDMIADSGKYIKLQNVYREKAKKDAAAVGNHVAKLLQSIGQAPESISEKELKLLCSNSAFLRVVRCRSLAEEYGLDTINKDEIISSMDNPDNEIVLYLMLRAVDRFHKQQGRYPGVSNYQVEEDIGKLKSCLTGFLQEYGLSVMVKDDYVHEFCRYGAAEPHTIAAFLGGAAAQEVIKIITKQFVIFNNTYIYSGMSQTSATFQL
UBC13 inh: human UBC13 polyubiquitination inhibition. UBC13 polyubiquitin chain formation, TR-FRET. inhibition, % at 20 µM. 330,000 tested, 0.47% active. AID 485273; in the data active = inhibition above about 45%, passing the limit was not always enough
SR-BI uptake up: activators of SR-BI mediated HDL lipid uptake. CHO ldlA[mSR-BI] cells, DiI-HDL uptake fluorescence, 3 h; 100 = double the neutral-control signal. activation, % at 12.5 µM. 320,000 tested, 0.096% active;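 active = mean replicate activation of at least 60% and every replicate at or above 60%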;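 note: 0% = median plate neutral-control signal and 100% = twice that signal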
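System: LDL receptor-deficient CHO ldlA cells overexpressing murine SR-BI | Timing: 3 h uptake period with compound, 37 °C | Medium: HEPES-buffered (25 mM, pH 7.4) F12 plus 0.5% BSA | Dosing: Single-point compound dose | Signal: Bottom-read fluorescence, 550/595 nm | Read-out: Retained DiI signal reflecting DiI-HDL uptake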
Neddyl conf: confirmation of human cullin neddylation inhibitors; shares compounds with Neddyl block; TR-FRET cullin neddylation biochemical assay; calls only at 25 µM; 1,800 tested, 13% active; in the data active = inhibition above about 40%;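 note: neddylation substrate is the cullin 1 ring ligase complex with SKP2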
* hit, by the source's call; i = inactive; . = not tested or not shown; + = active, no number.

SMILES	SR-BI DiI inh	Neddyl block	UBC13 inh	SR-BI uptake up	Neddyl conf
O=[N+]([O-])c1ccc2oc(/C=C/c3ccc(O)cc3)nc2c1	.	-11	.	.	.
CC(=O)c1ccc(NC(=O)c2ccc(C)c(S(=O)(=O)N3CCOCC3)c2)cc1	85*	-2	-3	-85	.
Nc1ccn(CCCN2CCN(C(=O)C3CC3)CC2)c(=O)n1	.	1	.	.	.
CCCN(c1ccccc1F)S(=O)(=O)c1c[nH]c(C(=O)OC)c1	-1	-3	-1	1	.
Cn1c(=O)c2c(nc(N/N=C/c3ccc(OC(=O)c4ccco4)cc3)n2Cc2ccccc2Cl)n(C)c1=O	-7	44*	-7	7	i
O=C(Nc1ncc(Cc2cc(Cl)ccc2Cl)s1)c1ccc([N+](=O)[O-])cc1	82*	-4	3	-82	.
O=C(Nc1ccc2nc([C@H]3C[C@H](O)[C@@H](CO)O3)[nH]c2c1)NC(c1ccccc1)c1ccccc1	.	-5	.	.	.
O=C(CN1c2ccccc2Sc2ccccc21)NNC(=S)Nc1ccc(Cl)cc1	63	-56	-11	-63	.
COC(=O)c1cccc(NC(=O)Cc2nc(-c3ccccc3)sc2-c2ccc(C)cc2)c1	71*	-143	-2	-71	.
Fc1cnc(N/N=C/c2ccc(-c3ccc(Br)cc3)o2)nc1N1CCOCC1	-6	7	-13	6	.
CS(=O)(=O)N(CC(=O)N/N=C/c1cccc2c1OCCO2)c1ccccc1Br	31	45*	7	-31	+
CSc1nc2nccc(-c3ccc4c(c3)OCO4)n2n1	2	48*	2	-2	i
Cc1sc2ncn(CC(=O)N3CCN(c4ccc(F)cc4)CC3)c(=O)c2c1S(=O)(=O)N1CCOCC1	23	-3	4	-23	.
C=C(CN(C)C)C(=O)c1ccc(C)cc1C	85*	4	.	-85	.
CCc1nc2ccc(C(=O)NCCCN3CCN(c4ccc(F)cc4)CC3)cc2nc1CC	62	-12	24	-62	.
O=C(Nc1c(F)cccc1F)c1ccc2c(c1)CCN2S(=O)(=O)c1ccccc1	39	-2	-3	-39	.
Cc1ccc(-c2nn3c(C)nnc3s2)cc1NC(=O)c1ccc(-c2cccc(Cl)c2)o1	73*	13	-3	-73	.
CC(=O)[C@H]1CC[C@H]2[C@@H]3CCC4=CC(=O)CC[C@]4(C)[C@H]3[C@H](O)C[C@]12C	7	9	5	16	.
CCCCCCCCCCCCCCCC(O)C[N+](C)(C)CCO (stereo not given)	-9	5	.	9	.
O=C(CSc1nc2c(sc3ccccc32)c(=O)n1CCCN1CCCC1)NCC1CCCO1 (stereo not given)	-5	2	-20	5	.
COC(=O)c1cc(NC(=O)c2c(-c3c(Cl)cccc3Cl)noc2C)ccc1N1CCOCC1	13	13	6	-13	.
Cc1cccc(CNc2ncnc3ccc(-c4ccc5c(c4)OCCO5)cc23)c1	39	38*	9	-39	i
c1ccc(Nc2cccc3c(Nc4ccccc4)cccc23)cc1	27	38*	23	-27	+
CCOc1ccc(C2NC(=O)c3ccccc3O2)cc1OC (stereo not given)	10	37	3	-10	.
Cc1ccc(N2N=C(c3ccc(F)cc3)CC2c2ccco2)cc1 (stereo not given)	79*	.	8	-79	.
SMILES	SR-BI DiI inh	Neddyl block	UBC13 inh	SR-BI uptake up	Neddyl conf
Cc1cc(SCC(=O)O)nc2ccccc12	-11	0	7	11	.
C=CCNc1ncnc2c1cnn2-c1ccc(OC)cc1	5	46*	15	-5	i
CC(=O)NC(c1ccccc1)c1nc(-c2csc3ccccc23)cs1 (stereo not given)	.	-25	.	.	.
CCC(C)NC(=O)CN1c2cccc3cccc(c23)S1(=O)=O (stereo not given)	16	42*	7	-16	i
O=C(C[C@@H]1C/C=C\CCC(=O)OC[C@H](Cc2ccccc2)NC1=O)N[C@@H](CO)Cc1ccccc1	-5	-1	15	5	.
CN=c1scc(C)n1/N=C/c1cc(Br)c(O)c(Br)c1	-13	15	-3	13	.
O=C(NCCN1CCC(n2c(=O)[nH]c3ccccc32)CC1)c1ccc(F)c(F)c1	.	2	.	.	.
O=C(O)c1cc2cc(Oc3ccccc3)ccc2[nH]1	-24	33	13	24	.
Cc1ccc(Cl)cc1NC(=O)C(=O)N/N=C/c1ccc2c(c1)OCO2	7	39*	-12	-7	i
O=S(=O)(Nc1nc2ccccc2nc1NCC1CCCO1)c1ccccc1 (stereo not given)	.	39*	-8	.	i
O=C(COC(=O)c1ccc(Cl)nc1)Nc1ccc2c(c1)OCCO2	-23	-25	1	23	.
C=C1C[C@@H]2C[C@@H]2CN(S(=O)(=O)c2ccc(C)cc2)[C@@H]1c1ccco1	.	-4	.	.	.
Cc1ccc(-n2nc(C)c3c(C)cc(=O)[nH]c32)cc1	-11	44*	7	11	i
CCOCCn1c2ccccc2c2nc3ccccc3nc21	38	41*	28	-38	i
COc1ccc2oc(C(=O)OCC(=O)N(C)c3c(N)n(Cc4ccccc4)c(=O)[nH]c3=O)c(C)c2c1	-22	58*	4	22	.
CN(C)CCCN1c2ccccc2Sc2ccc(C(F)(F)F)cc21	-6	-15	27	6	.
CCOC(=O)c1c(CN(CC)CC)oc2ccc(OC)cc12	13	38*	10	-13	i
COc1ccc(C2=NN(C(=O)c3ccncc3)C(c3ccccc3O)C2)cc1 (stereo not given)	21	-11	-4	-21	.
COc1ccc(C2c3[nH]c4ccccc4c3CCN2Cc2ccoc2)c(F)c1 (stereo not given)	25	41*	-2	-25	i
NNC(=O)c1oc2nc(-c3ccccc3)cc(-c3ccccc3)c2c1N	98*	41*	-5	-98	i
O=c1cc(N2CCN(c3ccc(F)cc3)CC2)[nH]c(=O)n1Cc1ccc(F)cc1	0	9	0	0	.
COc1c(/C=N/Nc2ccc([N+](=O)[O-])cc2[N+](=O)[O-])c(C)nn1-c1ccccc1	64	-8	-87	-64	.
COc1ccc(N2CCN(CCNC(=O)Nc3ccc([N+](=O)[O-])cc3OC)CC2)cc1	76*	-20	1	-76	.
CC(C)C[C@@H]1CC2=C(C(=O)OC(C)(C)O2)[C@H](CCc2ccccc2)O1	.	8	.	.	.
CCCc1cc2c(=O)c(-c3ccccn3)c(C)oc2cc1O	-6	45*	12	6	i
SMILES	SR-BI DiI inh	Neddyl block	UBC13 inh	SR-BI uptake up	Neddyl conf
OC(c1ccc(F)c(F)c1)c1nc(-c2ccc3c(c2)OCO3)cs1 (stereo not given)	.	-28	.	.	.
CCN(C(=O)CN(C1=NC2CS(=O)(=O)CC2S1)c1ccc(OC)cc1)c1cccc(C)c1 (stereo not given)	.	-2	.	.	.
CCN(CC)C(=O)c1sc(NC(=O)c2c(OC)cccc2OC)c(C#N)c1C	94*	-6	-2	-85	.
CCCc1c(C(=O)N/N=C/c2ccc(OC)c(OCc3ccccc3)c2)nnn1-c1nonc1N	53	42*	-18	-53	i
COc1ccc(-n2ncc3c(NCCCN4CCOCC4)ncnc32)cc1	-11	42*	2	11	i
O=C(CCC(=O)Nc1ccccc1Cl)NNC(=O)C1CCCCC1	-14	-7	-3	14	.
Cc1ccc(-c2c(C(=O)N/N=C/c3c[nH]c4ccccc34)nnn2-c2nonc2N)cc1	85*	49*	-9	-85	i
CCOC(=O)C1CCN(C(=O)COc2ccc3c(C)cc(=O)oc3c2)CC1	20	42*	-5	-20	i
CCc1nn(CC(=O)NCCC(C)C)c(=O)c2cc3c(OC)cccc3n12	-5	40*	4	5	i
